In ChEMBL document CHEMBL1156239, “Synthesis, anticonvulsant and antimicrobial activities of some new 2-acetylnaphthalene derivatives” (Bioorg Med Chem, 2010):
In brackets after ≈: the same amount, converted by molar mass. Activity calls are given as the source filed them. The rule behind the calls is not given here.

What was measured:
Mus musculus [1] = assay: Neurotoxicity in CF1 mouse assessed as ability to grasp rotarod at 300 mg/kg, ip after 4 hrs by rotarod test; type: toxicity, organism-based; set-up: dose 300 mg/kg, route intraperitoneal; conditions: in vivo
Procedure, shortened: (§1)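 Male albino CF#1 mice (18–25.5 g), free access to food and water except during testing, under NINDS Anticonvulsant Screening Program procedures. Compounds were suspended in 0.5% methylcellulose and given ip. Neurotoxicity was scored by rotarod 0.5 h and 4 h after dosing, at screening doses of 30, 100 or 300 mg/kg. Results are reported as affected/tested animals.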

Mus musculus [2] = assay: Neurotoxicity in CF1 mouse assessed as muscle spasms at 300 mg/kg, ip after 0.5 hrs by rotarod test; type: toxicity, organism-based, Muscle tissue; set-up: dose 300 mg/kg, route intraperitoneal; conditions: in vivo
Rattus norvegicus [3] = assay: Anticonvulsant activity in Sprague-Dawley rat assessed as inhibition of maximal electroshock-induced seizures at 30 mg/kg, po after 0.25 hrs; type: functional, organism-based; set-up: dose 30 mg/kg
Procedure, shortened: (§2)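 Male albino Sprague-Dawley rats (105–130 g) given a single oral 30 mg/kg dose suspended in 0.5% methylcellulose; MES (60 Hz, 150 mA, 0.2 s, tetracaine-anesthetized eyes) at 0.25, 0.5, 1, 2 and 4 h; 4 rats per time point; scored protected/tested.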

Mus musculus [4] = assay: Neurotoxicity in CF1 mouse at 100 mg/kg, ip after 4 hrs by rotarod test; type: toxicity, organism-based; set-up: dose 100 mg/kg, route intraperitoneal; conditions: in vivo
Procedure, shortened: (§3)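 Male albino CF#1 mice (18–25.5 g) dosed ip with compound suspended in 0.5% methylcellulose, 0.5 h or 4 h before testing; neurotoxicity assessed by rotarod, scored as number toxic/number tested.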

Rattus norvegicus [5] = assay: Neurotoxicity in Sprague-Dawley rat at 30 mg/kg, ip after 0.5 hrs by rotarod test; type: toxicity, organism-based; set-up: dose 30 mg/kg, route intraperitoneal; conditions: in vivo
Rattus norvegicus [6] = assay: Neurotoxicity in Sprague-Dawley rat at 30 mg/kg, po after 2 hrs by rotarod test; type: toxicity, organism-based; set-up: dose 30 mg/kg, route oral; conditions: in vivo
Escherichia coli = assay: Antibacterial activity against Escherichia coli ATCC 25922 after 24 hrs by broth microdilution method; type: functional; conditions: ATCC 25922, 24 h
Procedure, shortened: (§4)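 Broth microdilution in Mueller Hinton broth; compound stocks in DMSO, diluted into test medium. Plates incubated at 35 °C and read visually after 24 h. MIC taken as lowest concentration preventing visible growth. Ampicillin reference.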

Mus musculus [7] = assay: Neurotoxicity in CF1 mouse at 30 mg/kg, ip after 0.5 hrs by rotarod test; type: toxicity, organism-based; set-up: dose 30 mg/kg, route intraperitoneal; conditions: in vivo; procedure, shortened: as §3
Mus musculus [8] = assay: Anticonvulsant activity in CF1 mouse assessed as inhibition of maximal electroshock-induced seizures at 30 mg/kg, ip after 0.5 hrs; type: functional, organism-based; set-up: dose 30 mg/kg
Procedure, shortened: (§5)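 Male albino CF#1 mice (18–25.5 g), compound suspended in 0.5% methylcellulose, given ip 0.5 h or 4 h before test. Eyes treated with 0.5% tetracaine HCl in saline; corneal-type MES at 60 Hz, 50 mA for 0.2 s; protection scored as animals protected/tested.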

Rattus norvegicus [9] = assay: Anticonvulsant activity in Sprague-Dawley rat assessed as inhibition of maximal electroshock-induced seizures at 30 mg/kg, ip; type: functional, organism-based; set-up: dose 30 mg/kg
Rattus norvegicus [10] = assay: Anticonvulsant activity in Sprague-Dawley rat assessed as inhibition of maximal electroshock-induced seizures at 30 mg/kg, ip after 0.5 hrs; type: functional, organism-based; set-up: dose 30 mg/kg
Mus musculus [11] = assay: Neurotoxicity in CF1 mouse at 30 mg/kg, ip after 4 hrs by rotarod test; type: toxicity, organism-based; set-up: dose 30 mg/kg, route intraperitoneal; conditions: in vivo; procedure, shortened: as §3
Rattus norvegicus [12] = assay: Anticonvulsant activity in Sprague-Dawley rat assessed as inhibition of maximal electroshock-induced seizures at 30 mg/kg, po after 4 hrs; type: functional, organism-based; set-up: dose 30 mg/kg; procedure, shortened: as §2
Rattus norvegicus [13] = assay: Neurotoxicity in Sprague-Dawley rat at 30 mg/kg, ip after 1 hr by rotarod test; type: toxicity, organism-based; set-up: dose 30 mg/kg, route intraperitoneal; conditions: in vivo
Enterococcus faecalis = assay: Antibacterial activity against Enterococcus faecalis ATCC 29212 after 24 hrs by broth microdilution method; type: functional; conditions: ATCC 29212, 24 h; procedure, shortened: as §4
Rattus norvegicus [14] = assay: Neurotoxicity in Sprague-Dawley rat at 30 mg/kg, po after 4 hrs by rotarod test; type: toxicity, organism-based; set-up: dose 30 mg/kg, route oral; conditions: in vivo
Pseudomonas aeruginosa = assay: Antibacterial activity against Pseudomonas aeruginosa ATCC 27853 after 24 hrs by broth microdilution method; type: functional; conditions: ATCC 27853, 24 h; procedure, shortened: as §4
Mus musculus [15] = assay: Neurotoxicity in CF1 mouse assessed as muscle spasms at 300 mg/kg, ip after 4 hrs by rotarod test; type: toxicity, organism-based, Muscle tissue; set-up: dose 300 mg/kg, route intraperitoneal; conditions: in vivo
Rattus norvegicus [16] = assay: Neurotoxicity in Sprague-Dawley rat at 30 mg/kg, po after 1 hr by rotarod test; type: toxicity, organism-based; set-up: dose 30 mg/kg, route oral; conditions: in vivo
Mus musculus [17] = assay: Anticonvulsant activity in CF1 mouse assessed as inhibition of maximal electroshock-induced seizures at 300 mg/kg, ip after 4 hrs; type: functional, organism-based; set-up: dose 300 mg/kg; procedure, shortened: as §5
Rattus norvegicus [18] = assay: Neurotoxicity in Sprague-Dawley rat at 30 mg/kg, ip after 2 hrs by rotarod test; type: toxicity, organism-based; set-up: dose 30 mg/kg, route intraperitoneal; conditions: in vivo
Candida parapsilosis = assay: Antifungal activity against Candida parapsilosis ATCC 22019 after 48 hrs by broth microdilution method; type: functional; conditions: Lodderomyces parapsilosis, ATCC 22019, 48 h
Staphylococcus aureus = assay: Antibacterial activity against Staphylococcus aureus ATCC 25923 after 24 hrs by broth microdilution method; type: functional; conditions: ATCC 25923, 24 h; procedure, shortened: as §4
Rattus norvegicus [19] = assay: Neurotoxicity in Sprague-Dawley rat at 30 mg/kg, po after 0.5 hrs by rotarod test; type: toxicity, organism-based; set-up: dose 30 mg/kg, route oral; conditions: in vivo
Rattus norvegicus [20] = assay: Anticonvulsant activity in Sprague-Dawley rat assessed as inhibition of maximal electroshock-induced seizures at 30 mg/kg, po after 0.5 hrs; type: functional, organism-based; set-up: dose 30 mg/kg; procedure, shortened: as §2
Pichia kudriavzevii = assay: Antifungal activity against Candida krusei ATCC 6258 after 48 hrs by broth microdilution method; type: functional; conditions: ATCC 6258, 48 h
Mus musculus [21] = assay: Neurotoxicity in CF1 mouse assessed as ability to grasp rotarod at 300 mg/kg, ip after 0.5 hrs by rotarod test; type: toxicity, organism-based; set-up: dose 300 mg/kg, route intraperitoneal; conditions: in vivo; procedure, shortened: as §3
Mus musculus [22] = assay: Neurotoxicity in CF1 mouse at 100 mg/kg, ip after 0.5 hrs by rotarod test; type: toxicity, organism-based; set-up: dose 100 mg/kg, route intraperitoneal; conditions: in vivo; procedure, shortened: as §3
Mus musculus [23] = assay: Anticonvulsant activity in CF1 mouse assessed as inhibition of maximal electroshock-induced seizures at 300 mg/kg, ip after 0.5 hrs; type: functional, organism-based; set-up: dose 300 mg/kg; procedure, shortened: as §5
Mus musculus [24] = assay: Anticonvulsant activity in CF1 mouse assessed as inhibition of maximal electroshock-induced seizures at 100 mg/kg, ip after 0.5 hrs; type: functional, organism-based; set-up: dose 100 mg/kg; procedure, shortened: as §5
Rattus norvegicus [25] = assay: Neurotoxicity in Sprague-Dawley rat at 30 mg/kg, po after 0.25 hrs by rotarod test; type: toxicity, organism-based; set-up: dose 30 mg/kg, route oral; conditions: in vivo
Mus musculus [26] = assay: Anticonvulsant activity in CF1 mouse assessed as inhibition of maximal electroshock-induced seizures at 30 mg/kg, ip after 4 hrs; type: functional, organism-based; set-up: dose 30 mg/kg; procedure, shortened: as §5
Mus musculus [27] = assay: Anticonvulsant activity in CF1 mouse assessed as inhibition of maximal electroshock-induced seizures at 100 mg/kg, ip after 4 hrs; type: functional, organism-based; set-up: dose 100 mg/kg; procedure, shortened: as §5
Rattus norvegicus [28] = assay: Anticonvulsant activity in Sprague-Dawley rat assessed as inhibition of maximal electroshock-induced seizures at 30 mg/kg, po after 1 hr; type: functional, organism-based; set-up: dose 30 mg/kg; procedure, shortened: as §2
Mus musculus [29] = assay: Neurotoxicity in CF1 mouse assessed as clonic seizures at 300 mg/kg, ip after 0.5 hrs by rotarod test; type: toxicity, organism-based; set-up: dose 300 mg/kg, route intraperitoneal; conditions: in vivo
Mus musculus [30] = assay: Neurotoxicity in CF1 mouse at 300 mg/kg, ip after 4 hrs by rotarod test; type: toxicity, organism-based; set-up: dose 300 mg/kg, route intraperitoneal; conditions: in vivo; procedure, shortened: as §3
Mus musculus [31] = assay: Neurotoxicity in CF1 mouse assessed as mortality at 300 mg/kg, ip after 0.5 hrs by rotarod test; type: toxicity, organism-based; set-up: dose 300 mg/kg, route intraperitoneal; conditions: in vivo; procedure, shortened: as §1

Row | MIC (Escherichia coli) | MIC (Enterococcus faecalis) | MIC (Pseudomonas aeruginosa) | MIC (Candida parapsilosis) | MIC (Staphylococcus aureus) | MIC (Pichia kudriavzevii) | SMILES | Activity (Mus musculus [2]) | inhibition (Rattus norvegicus [3]) | Activity (Mus musculus [4]) | Activity (Rattus norvegicus [6]) | inhibition (Mus musculus [8]) | Activity (Mus musculus [11]) | Activity (Rattus norvegicus [14]) | Activity (Rattus norvegicus [16]) | inhibition (Mus musculus [17]) | Activity (Rattus norvegicus [19]) | Activity (Mus musculus [21]) | inhibition (Mus musculus [24]) | Activity (Rattus norvegicus [25]) | inhibition (Mus musculus [26]) | further results
1 | > 1020 µg/mL | 16 µg/mL (≈ 43.9 µM) | > 1020 µg/mL | 1020 µg/mL (≈ 2810 µM) | 8 µg/mL (≈ 21.9 µM) | 1020 µg/mL (≈ 2810 µM) | CCCC(CCC)C(=O)OC(Cn1ccnc1)c1ccc2ccccc2c1 (stereo not given) | Toxic | inactive | Non-toxic | Non-toxic | inactive | Non-toxic | Non-toxic | Non-toxic | Active | Non-toxic | Toxic | Active | Non-toxic | inactive | Activity (Mus musculus [1]): Toxic; Activity (Rattus norvegicus [5]): Non-toxic; Activity (Mus musculus [7]): Non-toxic; inhibition (Rattus norvegicus [9]): Active; inhibition (Rattus norvegicus [10]): Active; inhibition (Rattus norvegicus [12]): inactive; Activity (Rattus norvegicus [13]): Non-toxic; Activity (Mus musculus [15]): Toxic; Activity (Rattus norvegicus [18]): Non-toxic; inhibition (Rattus norvegicus [20]): inactive; Activity (Mus musculus [22]): Non-toxic; inhibition (Mus musculus [23]): Active
2 | > 1020 µg/mL | 32 µg/mL (≈ 93.5 µM) | > 1020 µg/mL | 1020 µg/mL (≈ 2990 µM) | 8 µg/mL (≈ 23.4 µM) | 512 µg/mL (≈ 1500 µM) | O=C(OC(Cn1ccnc1)c1ccc2ccccc2c1)c1ccccc1 (stereo not given) | Toxic |  | Non-toxic | Non-toxic | inactive | Non-toxic | Non-toxic | Non-toxic | inactive | Non-toxic | Toxic | Active | Non-toxic | inactive | inhibition (Mus musculus [27]): inactive; inhibition (Rattus norvegicus [28]): inactive; inhibition (Rattus norvegicus [12]): inactive; Activity (Mus musculus [29]): Toxic; inhibition (Rattus norvegicus [20]): inactive; inhibition (Mus musculus [23]): Active

Row | SMILES | MIC (Escherichia coli) | MIC (Enterococcus faecalis) | MIC (Pseudomonas aeruginosa) | MIC (Candida parapsilosis) | MIC (Staphylococcus aureus) | MIC (Pichia kudriavzevii) | Activity (Mus musculus [2]) | inhibition (Rattus norvegicus [3]) | Activity (Mus musculus [4]) | Activity (Rattus norvegicus [6]) | inhibition (Mus musculus [8]) | Activity (Mus musculus [11]) | Activity (Rattus norvegicus [14]) | Activity (Rattus norvegicus [16]) | inhibition (Mus musculus [17]) | Activity (Rattus norvegicus [19]) | Activity (Mus musculus [21]) | inhibition (Mus musculus [24]) | Activity (Rattus norvegicus [25]) | inhibition (Mus musculus [26]) | further results
3 | CC(C)C(=O)OC(Cn1ccnc1)c1ccc2ccccc2c1 (stereo not given) | > 1020 µg/mL | 128 µg/mL (≈ 415 µM) | > 1020 µg/mL | 256 µg/mL (≈ 830 µM) | 16 µg/mL (≈ 51.9 µM) | 256 µg/mL (≈ 830 µM) | Toxic | inactive | Non-toxic | Non-toxic | Active | Non-toxic | Non-toxic | Non-toxic | Active | Non-toxic | Toxic | Active | Non-toxic | inactive | Activity (Mus musculus [30]): Non-toxic; Activity (Mus musculus [7]): Non-toxic; Activity (Mus musculus [31]): Toxic
